# Experimental data of several laboratories.
# Lines come from different studies, so protocols differ.
# MAP2K4: Dual specificity mitogen-activated protein kinase kinase 4 (MAP2K4, Homo sapiens, UniProt P45985)
# MME: Neprilysin (MME, Homo sapiens, UniProt P08473)
# ESR2: Estrogen receptor beta (ESR2, Homo sapiens, UniProt Q92731)
Compound,target,read-out,action,method,concentration,endpoint,value
Cc1nn(C)cc1-c1nc2c(N3CCN(Cc4ccc(Cl)cc4)CC3)c(Cl)cnc2[nH]1,"Phosphatidylinositol 5-phosphate 4-kinase type-2 gamma (PIP4K2C, Homo sapiens, UniProt Q8TBX8)",binding,,competition with immobilised ligand,1 µM,remaining binding,80%
C#Cc1n[nH]c2c(-c3cn([C@@H](C)c4ccccc4)c(=O)[nH]c3=O)cc(F)cc12,"Tyrosine-protein kinase JAK2 (JAK2, Homo sapiens, UniProt O60674)",enzyme activity,inhibitor,,0.1 µM,inhibition,-3%
COc1ncccc1-c1cnn2ccc(N3CCN(C(=O)OC(C)C)CC3)nc12,MAP2K4,binding,,competition with immobilised ligand,1 µM,remaining binding,100%
Cc1sc2c(c1C)C(c1ccc(Cl)cc1)=N[C@@H](CC(=O)OC(C)(C)C)c1nnc(C)n1-2,"Stimulator of interferon genes protein (STING1, Homo sapiens, UniProt Q86WV6, H232R)",thermal stability,,DSF,100 µM,ΔTm,-0.92 °C
Cc1ncc(C)n2nc(/C=C/c3nc(N4CCCC4)cc(N4CCOCC4)n3)nc12,MME,enzyme activity,inhibitor,,10 µM,inhibition,-13%
Nc1ncc(-c2nc(N3CCOCC3)nc(N3CCOCC3)n2)c(C(F)F)n1,"Citron Rho-interacting kinase (CIT, Homo sapiens, UniProt O14578)",binding,,competition with immobilised ligand,10 µM,remaining binding,91%
CCN(CC)CCCC[C@H](NC(=O)[C@H](CC(C)C)NC(=O)[C@H](C)NC(=O)[C@H](Cc1ccccc1)NC(=O)c1ccc(C(C)(C)C)cc1)C(=O)N[C@@H](CO)C(=O)OC,"Bromodomain adjacent to zinc finger domain protein 2A, bromodomain (BAZ2A, Homo sapiens, UniProt Q9UIF9)",thermal stability,,DSF,25 µM,ΔTm,-0.23 °C
COc1cc(Nc2ncc(F)c(Nc3ccc4c(n3)NC(=O)C(C)(C)O4)n2)cc(OC)c1OC,MAP2K4,binding,,competition with immobilised ligand,10 µM,inhibition,85%
c1ccc(C(NCCNC(c2ccccc2)c2ccccc2)c2ccccc2)cc1,ESR2,enzyme activity,inhibitor,,10 µM,inhibition,14%
C#Cc1n[nH]c2c(-c3cn([C@@H](C)c4ccccn4)c(=O)[nH]c3=O)cc(F)cc12,"Proto-oncogene tyrosine-protein kinase receptor Ret (RET, Homo sapiens, UniProt P07949, V804L)",enzyme activity,inhibitor,,0.1 µM,inhibition,4.5%
C[C@H](C(=O)N[C@H]1COc2ccccc2[C@@H]1S(C)(=O)=O)c1ccc(F)cc1,ESR2,enzyme activity,inhibitor,,10 µM,inhibition,3%
O=C(Nc1cccnn1)N1CCN([C@@H]2CCOc3cc(C(F)(F)F)ccc32)CC1,MME,enzyme activity,inhibitor,,20 µM,inhibition,3%
